For data set [1], the system named is HepG2. The experiment in a line: Hypolipidemic activity in human HepG2 cells assessed as inhibition of oleic acid-induced lipid accumulation at 10 uM. The format is functional, cell-based. An outline of the steps: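 Oleic acid-induced lipid accumulation in HepG2; cells given 100 μM oleic acid with or without compound at 10 μM in DMSO; DMSO-only and OA-only controls, Simvastatin 10 μM positive control. Lipid quantified by oil red O staining. Mean ± SD, n = 4–6, at least three independent experiments.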

The test system of data set [2] is HepG2. The data set is described as follows: Cytotoxicity against human HepG2 cells assessed as reduction in cell viability at 100 uM by MTT assay. It counts as cell-based. The settings on record: hepg2, 100 µM. An outline of the steps: (§1)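 MTT viability in HepG2 seeded at 1.2 × 10⁴ cells/well, grown 24 h, then given serial dilutions from DMSO stocks (0.22 μm-filtered) in DMEM + 10% FBS, DMSO as control; 48 h at 37 °C. MTT 5 mg/mL in PBS added for 4 h, formazan dissolved in 10% SDS/0.01 N HCl, A490 read; DMSO wells = 100% viable. Mean ± SD, n = 6.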
A general note: Tetrazolium assays rely on reduction of a dye to a coloured formazan, in cell work by metabolically active cells.

The test system of data set [3] is HepG2. The experiment in a line: Cytotoxicity against human HepG2 cells assessed as reduction in cell viability at 400 uM incubated for 48 hrs by MTT assay. The format is cell-based. The settings on record: hepg2, 48 h. An outline of the steps:
as §1

The test system of data set [4] is HepG2. The data set is described as follows: Hypolipidemic activity in human HepG2 cells assessed as inhibition of oleic acid-induced triglyceride accumulation at 10 uM after 24 hrs. The format is functional, cell-based. Summed up: (§2)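 HepG2 in 12-well plates at 2 × 10⁵ cells/well, 37 °C; after 24 h, co-treated 24 h with 100 μmol/L oleic acid plus compound (DMSO vehicle) or Simvastatin 10 μM. Cells rinsed twice in PBS, lysed on ice 20 min, and triglyceride and total cholesterol contents measured. OA-only cells served as reference. Mean ± SD, n = 4.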

The subject of data set [5] is HepG2. The data set is described as follows: Hypolipidemic activity against oleic acid-induced lipid accumulation in human HepG2 cell model assessed as decrease in triglycerides level at 20 uM measured after 24 hrs. The format is functional. Further details: scale not given: the % may be the effect or the level left. An outline of the steps: as §2
Data set [6] relates to HepG2. The data set is described as follows: Hypolipidemic activity against oleic acid-induced lipid accumulation in human HepG2 cell model assessed as decrease in total cholestrol level at 20 uM measured after 24 hrs. More on the design: scale not given: the % may be the effect or the level left. It counts as functional. Summed up: as §2
Data set [7] deals with HepG2. The experiment in a line: Hypolipidemic activity against oleic acid-induced lipid accumulation in human HepG2 cell model assessed as decrease in total cholestrol level at 5 uM measured after 24 hrs. It counts as functional. Further details: scale not given: the % may be the effect or the level left. An outline of the steps: as §2
For data set [8], the system named is HepG2. The data set is described as follows: Hypolipidemic activity in human HepG2 cells assessed as reduction in OA-induced lipid accumulation incubated for 1 hrs by Oil Red O staining based assay. The settings on record: time 24.0 hrs, in the assay text read “24 hrs” for “1 hrs”. It counts as functional, cell-based. Summed up: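 Oil red O: HepG2 fixed in 10% neutral formalin 1 h at room temperature, PBS-washed, stained 1 h with 0.5% oil red O in 60% isopropanol, water-washed and imaged (40×). For quantification, stained lipid droplets (30 min) washed with 70% ethanol and absorbance read at 358 nm.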

Data set [9] deals with HepG2. The data set is described as follows: Hypolipidemic activity against oleic acid-induced lipid accumulation in human HepG2 cell model assessed as decrease in triglycerides level at 10 uM measured after 24 hrs. More on the design: scale not given: the % may be the effect or the level left. The format is functional. Summed up:
as §2

For data set [10], the system named is HepG2. The experiment in a line: Hypolipidemic activity against oleic acid-induced lipid accumulation in human HepG2 cell model assessed as decrease in total cholestrol level at 10 uM measured after 24 hrs. It counts as functional. More on the design: scale not given: the % may be the effect or the level left. An outline of the steps: as §2

From ChEMBL document CHEMBL4819129, “Design, synthesis and lipid-lowering activities of penipyridone derivatives” (Bioorg Med Chem, 2021) come the findings set out here.

Activity calls are given as the source filed them. The rule behind the calls is not given here.

Take `CC(=O)O[C@@H](c1ccccc1)c1cc(=O)c(C(N)=O)cn1Cc1ccccc1`: in the data set with HepG2 [1], the result was inactive. Consider `CC(=O)O[C@@H](c1ccccc1)c1cc(OCCO)c(C(=O)N(C)C)cn1`, for which the result in the data set on HepG2 [1] was inactive. For the compound `CC(=O)O[C@@H](c1ccccc1)c1cc(OCc2cc(C(F)(F)F)cc(C(F)(F)F)c2)c(C(N)=O)cn1`, the result in the data set on HepG2 [1] was inactive. The same measure, in the same setting: the result for `NC(=O)c1cnc([C@@H](O)c2ccccc2)cc1OCCO` reads “inactive”. Turning to `CC(=O)O[C@@H](c1ccccc1)c1cc(OCCN(C)C)c(C(N)=O)cn1`, the outcome in the data set on HepG2 [1] was Active. The Activity result in the data set with HepG2 [2] is given as “Non-Toxic”. As for `CC(=O)O[C@@H](c1ccccc1)c1cc(=O)c(C(=O)NC(=O)CC(C)C)cn1CCO`, the outcome in the data set on HepG2 [1] was Active. On the same count and under the same terms, the result for `CC(=O)O[C@@H](c1ccccc1)c1cc(=O)c(C(N)=O)cn1CCN1CCCCC1` reads “Active”. As for `NC(=O)c1cn(CCO)c(-c2ccccc2)cc1=O`, the outcome in the data set on HepG2 [1] was Active. The Activity result in the data set on HepG2 [2] is recorded as “Non-Toxic”. With `CC(=O)O[C@@H](c1ccccc1)c1cc(OCCO)c(C(N)=O)cn1`, the outcome with HepG2 [1] and with HepG2 [4] was Active. In addition, the Activity entry with HepG2 [3] is recorded as “Non-Toxic”.

For the compound `CC(=O)O[C@@H](c1ccccc1)c1cc(OCc2ccccc2)c(C(N)=O)cn1`, in the data set with HepG2 [1], the outcome was inactive. In the case of `CC(=O)O[C@@H](c1ccccc1)c1cc(=O)c(C(N)=O)cn1Cc1cc(C(F)(F)F)cc(C(F)(F)F)c1`, in the data set with HepG2 [1], the result was inactive. The same measure, in the same setting: the result for `COCCOc1cc([C@@H](OC(C)=O)c2ccccc2)ncc1C(N)=O` reads “inactive”. Consider `CC(=O)O[C@@H](c1ccccc1)c1cc(OCCN2CCOCC2)c(C(N)=O)cn1`, for which the result in the data set on HepG2 [1] was Active. For the same compound, the Activity result in the data set with HepG2 [2] was “Non-Toxic”.

Consider `CC(C)CC(=O)O[C@@H](c1ccccc1)c1cc(=O)c(C(N)=O)cn1CCO`, for which the result in the data set on HepG2 [1] was inactive.

Take `CCOC(=O)COc1cc([C@@H](OC(C)=O)c2ccccc2)ncc1C(N)=O`: the outcome in the data set with HepG2 [1] and with HepG2 [4] was Active. In addition, the Activity entry with HepG2 [2] and in the data set with HepG2 [3] was “Non-Toxic” throughout. Consider `CC(=O)O[C@@H](c1ccccc1)c1cc(OCCN2CCSCC2)c(C(N)=O)cn1`, for which the result in the data set with HepG2 [1] and in the data set with HepG2 [4] was Active. Moreover, the Activity entry was “Non-Toxic” with HepG2 [2]; “Non-Toxic” in the data set with HepG2 [3]; 30.2% in the data set with HepG2 [5]; 14.8% with HepG2 [6]; 12.8% in the data set on HepG2 [7]; “Dose-Dependent Effect” with HepG2 [8].

On to `CC(C)CC(=O)O[C@@H](c1ccccc1)c1cc(OCCO)c(C(N)=O)cn1`, for which the result in the data set on HepG2 [1] was inactive. On the same count and under the same terms, the result for `CC(=O)O[C@@H](c1ccccc1)c1cc(=O)c(C(N)=O)cn1CCN1CCCC1` reads “Active”; that for `COCCn1cc(C(N)=O)c(=O)cc1[C@@H](OC(C)=O)c1ccccc1`, “inactive”; that for `COc1ccc(Cn2cc(C(N)=O)c(=O)cc2[C@@H](OC(C)=O)c2ccccc2)cc1`, “inactive”. Consider `CCC(C)(C)C(=O)O[C@H]1C[C@@H](C)C=C2C=C[C@H](C)[C@H](CC[C@@H]3C[C@@H](O)CC(=O)O3)[C@H]21` [SIMVASTATIN], for which the Activity is 29.1% with HepG2 [9] and 12.1% with HepG2 [10].

In the case of `CC(=O)O[C@H](c1ccccc1)c1cc(OCCO)c(C(N)=O)cn1`, the result with HepG2 [1] was inactive. Take `CC(=O)O[C@@H](c1ccccc1)c1cc(=O)c(C(N)=O)cn1CCN(C)C`: the outcome in the data set on HepG2 [1] was Active. Moreover, the Activity result with HepG2 [2] is listed as “Non-Toxic”.

For `CC(=O)O[C@@H](c1ccccc1)c1cc(OCCN2CCCC2)c(C(N)=O)cn1`, the result with HepG2 [1] was Active. Take `NC(=O)c1cnc(Cc2ccccc2)cc1OCCO`: in the data set with HepG2 [1], the result was Active. Besides, the Activity entry with HepG2 [2] is listed as “Non-Toxic”.
